Test results: ChEMBL document CHEMBL3046951, “Volatile constituents from the leaves of Callicarpa japonica Thunb. and their antibacterial activities” (2004)

Assays:
Format in all cases: functional
Bacillus cereus [1] = assay: Antimicrobial activity against Bacillus cereus ATCC 11778 assessed as growth inhibition rate at 6.8 mg/l after 72 hr by spectrophotometry; details: ATCC 11778, 72 h, read-out: GI
Summary of the method: (§1)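 Pure volatile compounds (purity >95%; one at 90%) were tested against B. cereus ATCC 11778. The strain was grown at 30 °C in nutrient broth for 24 h, then subcultured for 18 h. Optical density was read in a Bioscreen C every 24 h for 72 h, with 10% Tween 80 as the control.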

Bacillus cereus [2] = assay: Antimicrobial activity against Bacillus cereus ATCC 11778 assessed as growth inhibition rate at 0.68 mg/l after 72 hr by spectrophotometry; details: ATCC 11778, 72 h, read-out: GI; summary of the method: as §1
Bacillus cereus [3] = assay: Antimicrobial activity against Bacillus cereus ATCC 11778 assessed as growth inhibition rate at 0.12 mg/l after 72 hr by spectrophotometry; details: ATCC 11778, 72 h, read-out: GI; summary of the method: as §1
Bacillus cereus [4] = assay: Antimicrobial activity against Bacillus cereus ATCC 11778 assessed as growth inhibition rate at 0.05 mg/l after 72 hr by spectrophotometry; details: ATCC 11778, 72 h, read-out: GI; summary of the method: as §1
Bacillus cereus [5] = assay: Antimicrobial activity against Bacillus cereus ATCC 11778 assessed as growth inhibition rate at 0.025 mg/l after 72 hr by spectrophotometry; details: ATCC 11778, 72 h, read-out: GI; summary of the method: as §1
Salmonella typhimurium [6] = assay: Antimicrobial activity against Salmonella enterica subsp. enterica serovar Typhimurium ATCC 14028 assessed as growth inhibition rate at 6.8 mg/l after 72 hr by spectrophotometry; details: ATCC 14028, 72 h, read-out: GI
Summary of the method: (§2)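 Salmonella Typhimurium ATCC 14028 grown in nutrient broth at 30 °C, precultured 24 h, then subcultured 1:100 for 18 h before testing. Single volatile compounds (>95% pure) were added. OD was read every 24 h over 72 h in a Bioscreen C, with 10% Tween 80 as the comparison control.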

Salmonella typhimurium [7] = assay: Antimicrobial activity against Salmonella enterica subsp. enterica serovar Typhimurium ATCC 14028 assessed as growth inhibition rate at 0.68 mg/l after 72 hr by spectrophotometry; details: ATCC 14028, 72 h, read-out: GI; summary of the method: as §2
Salmonella typhimurium [8] = assay: Antimicrobial activity against Salmonella enterica subsp. enterica serovar Typhimurium ATCC 14028 assessed as growth inhibition rate at 0.12 mg/l after 72 hr by spectrophotometry; details: ATCC 14028, 72 h, read-out: GI; summary of the method: as §2
Salmonella typhimurium [9] = assay: Antimicrobial activity against Salmonella enterica subsp. enterica serovar Typhimurium ATCC 14028 assessed as growth inhibition rate at 0.05 mg/l after 72 hr by spectrophotometry; details: ATCC 14028, 72 h, read-out: GI; summary of the method: as §2
Salmonella typhimurium [10] = assay: Antimicrobial activity against Salmonella enterica subsp. enterica serovar Typhimurium ATCC 14028 assessed as growth inhibition rate at 0.025 mg/l after 72 hr by spectrophotometry; details: ATCC 14028, 72 h, read-out: GI; summary of the method: as §2
Listeria monocytogenes [11] = assay: Antimicrobial activity against Listeria monocytogenes ATCC 19111 assessed as growth inhibition rate at 3.4 mg/l after 72 hr by spectrophotometry; details: ATCC 19111, 72 h, read-out: GI
Summary of the method: (§3)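 L. monocytogenes was grown at 30 °C in tryptic soy broth, subcultured for 18 h, and exposed to pure volatile compounds (>95% purity). Growth was followed by Bioscreen C optical density every 24 h for 72 h against a 10% Tween 80 control.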

Escherichia coli [12] = assay: Antimicrobial activity against Escherichia coli O157:H7 ATCC 43894 assessed as growth inhibition rate at 6.8 mg/l after 72 hr by spectrophotometry; details: O157:H7 ATCC 43894, 72 h, read-out: GI
Escherichia coli [13] = assay: Antimicrobial activity against Escherichia coli O157:H7 ATCC 43894 assessed as growth inhibition rate at 0.68 mg/l after 72 hr by spectrophotometry; details: O157:H7 ATCC 43894, 72 h, read-out: GI
Escherichia coli [14] = assay: Antimicrobial activity against Escherichia coli O157:H7 ATCC 43894 assessed as growth inhibition rate at 0.12 mg/l after 72 hr by spectrophotometry; details: O157:H7 ATCC 43894, 72 h, read-out: GI
Escherichia coli [15] = assay: Antimicrobial activity against Escherichia coli O157:H7 ATCC 43894 assessed as growth inhibition rate at 0.05 mg/l after 72 hr by spectrophotometry; details: O157:H7 ATCC 43894, 72 h, read-out: GI
Escherichia coli [16] = assay: Antimicrobial activity against Escherichia coli O157:H7 ATCC 43894 assessed as growth inhibition rate at 0.025 mg/l after 72 hr by spectrophotometry; details: O157:H7 ATCC 43894, 72 h, read-out: GI
Staphylococcus aureus [17] = assay: Antimicrobial activity against Staphylococcus aureus ATCC 25923 assessed as growth inhibition rate at 6.8 mg/l after 72 hr by spectrophotometry; details: ATCC 25923, 72 h, read-out: GI
Summary of the method: (§4)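 Staphylococcus aureus ATCC 25923 grown at 37 °C in tryptic soy broth, using an 18 h subculture of a 24 h culture. Individual leaf-volatile compounds (>95% purity) were tested. Bioscreen C optical density was recorded every 24 h for 72 h and compared with a 10% Tween 80 control.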

Staphylococcus aureus [18] = assay: Antimicrobial activity against Staphylococcus aureus ATCC 25923 assessed as growth inhibition rate at 0.68 mg/l after 72 hr by spectrophotometry; details: ATCC 25923, 72 h, read-out: GI; summary of the method: as §4
Staphylococcus aureus [19] = assay: Antimicrobial activity against Staphylococcus aureus ATCC 25923 assessed as growth inhibition rate at 0.12 mg/l after 72 hr by spectrophotometry; details: ATCC 25923, 72 h, read-out: GI
Vibrio parahaemolyticus [20] = assay: Antimicrobial activity against Vibrio parahaemolyticus ATCC 33844 assessed as growth inhibition rate at 3.4 mg/l after 72 hr by spectrophotometry; details: ATCC 33844, 72 h, read-out: GI
Summary of the method: (§5)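 Vibrio parahaemolyticus ATCC 33844 grown at 37 °C in tryptic soy broth with 3% (w/v) NaCl, using an 18 h subculture of a 24 h culture. Pure compounds (>95% purity) were tested. Bioscreen C optical density was read every 24 h for 72 h against a 10% Tween 80 control.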

Staphylococcus aureus [21] = assay: Antimicrobial activity against Staphylococcus aureus ATCC 25923 assessed as growth inhibition rate at 0.05 mg/l after 72 hr by spectrophotometry; details: ATCC 25923, 72 h, read-out: GI
Staphylococcus aureus [22] = assay: Antimicrobial activity against Staphylococcus aureus ATCC 25923 assessed as growth inhibition rate at 0.025 mg/l after 72 hr by spectrophotometry; details: ATCC 25923, 72 h, read-out: GI
Salmonella typhimurium [23] = assay: Antimicrobial activity against Salmonella enterica subsp. enterica serovar Typhimurium ATCC 14028 assessed as growth inhibition rate at 3.4 mg/l after 72 hr by spectrophotometry; details: ATCC 14028, 72 h, read-out: GI; summary of the method: as §2
Escherichia coli [24] = assay: Antimicrobial activity against Escherichia coli O157:H7 ATCC 43894 assessed as growth inhibition rate at 3.4 mg/l after 72 hr by spectrophotometry; details: O157:H7 ATCC 43894, 72 h, read-out: GI
Staphylococcus aureus [25] = assay: Antimicrobial activity against Staphylococcus aureus ATCC 25923 assessed as growth inhibition rate at 3.4 mg/l after 72 hr by spectrophotometry; details: ATCC 25923, 72 h, read-out: GI; summary of the method: as §4
Listeria monocytogenes [26] = assay: Antimicrobial activity against Listeria monocytogenes ATCC 19111 assessed as growth inhibition rate at 6.8 mg/l after 72 hr by spectrophotometry; details: ATCC 19111, 72 h, read-out: GI; summary of the method: as §3
Listeria monocytogenes [27] = assay: Antimicrobial activity against Listeria monocytogenes ATCC 19111 assessed as growth inhibition rate at 0.68 mg/l after 72 hr by spectrophotometry; details: ATCC 19111, 72 h, read-out: GI; summary of the method: as §3
Listeria monocytogenes [28] = assay: Antimicrobial activity against Listeria monocytogenes ATCC 19111 assessed as growth inhibition rate at 0.12 mg/l after 72 hr by spectrophotometry; details: ATCC 19111, 72 h, read-out: GI; summary of the method: as §3
Listeria monocytogenes [29] = assay: Antimicrobial activity against Listeria monocytogenes ATCC 19111 assessed as growth inhibition rate at 0.05 mg/l after 72 hr by spectrophotometry; details: ATCC 19111, 72 h, read-out: GI; summary of the method: as §3
Listeria monocytogenes [30] = assay: Antimicrobial activity against Listeria monocytogenes ATCC 19111 assessed as growth inhibition rate at 0.025 mg/l after 72 hr by spectrophotometry; details: ATCC 19111, 72 h, read-out: GI; summary of the method: as §3
Vibrio parahaemolyticus [31] = assay: Antimicrobial activity against Vibrio parahaemolyticus ATCC 33844 assessed as growth inhibition rate at 6.8 mg/l after 72 hr by spectrophotometry; details: ATCC 33844, 72 h, read-out: GI; summary of the method: as §5
Vibrio parahaemolyticus [32] = assay: Antimicrobial activity against Vibrio parahaemolyticus ATCC 33844 assessed as growth inhibition rate at 0.68 mg/l after 72 hr by spectrophotometry; details: ATCC 33844, 72 h, read-out: GI; summary of the method: as §5
Vibrio parahaemolyticus [33] = assay: Antimicrobial activity against Vibrio parahaemolyticus ATCC 33844 assessed as growth inhibition rate at 0.12 mg/l after 72 hr by spectrophotometry; details: ATCC 33844, 72 h, read-out: GI
Vibrio parahaemolyticus [34] = assay: Antimicrobial activity against Vibrio parahaemolyticus ATCC 33844 assessed as growth inhibition rate at 0.05 mg/l after 72 hr by spectrophotometry; details: ATCC 33844, 72 h, read-out: GI
Vibrio parahaemolyticus [35] = assay: Antimicrobial activity against Vibrio parahaemolyticus ATCC 33844 assessed as growth inhibition rate at 0.025 mg/l after 72 hr by spectrophotometry; details: ATCC 33844, 72 h, read-out: GI
Bacillus cereus [36] = assay: Antimicrobial activity against Bacillus cereus ATCC 11778 assessed as growth inhibition rate at 3.4 mg/l after 72 hr by spectrophotometry; details: ATCC 11778, 72 h, read-out: GI; summary of the method: as §1

C/C=C/C=C/C=O [2,4-HEXADIENAL]
inhibition of growth at 6.8 µg/mL (Bacillus cereus [1]): 100% | inhibition of growth at 0.68 µg/mL (Bacillus cereus [2]): 45.3% | inhibition of growth at 0.12 µg/mL (Bacillus cereus [3]): 10.8% | inhibition of growth at 0.05 µg/mL (Bacillus cereus [4]): 9.5% | inhibition of growth at 0.025 µg/mL (Bacillus cereus [5]): 10.3% | inhibition of growth at 6.8 µg/mL (Salmonella typhimurium [6]): 80.6% | inhibition of growth at 0.68 µg/mL (Salmonella typhimurium [7]): 18.4% | inhibition of growth at 0.12 µg/mL (Salmonella typhimurium [8]): 12.2% | inhibition of growth at 0.05 µg/mL (Salmonella typhimurium [9]): 12.9% | inhibition of growth at 0.025 µg/mL (Salmonella typhimurium [10]): 13.2% | inhibition of growth at 3.4 µg/mL (Listeria monocytogenes [11]): 32.4% | inhibition of growth at 6.8 µg/mL (Escherichia coli [12]): 20.2% | inhibition of growth at 0.68 µg/mL (Escherichia coli [13]): 1.9% | inhibition of growth at 0.12 µg/mL (Escherichia coli [14]): 2.1% | inhibition of growth at 0.05 µg/mL (Escherichia coli [15]): 0.5% | inhibition of growth at 0.025 µg/mL (Escherichia coli [16]): 0.3% | inhibition of growth at 6.8 µg/mL (Staphylococcus aureus [17]): 90.9% | inhibition of growth at 0.68 µg/mL (Staphylococcus aureus [18]): 8.8% | inhibition of growth at 0.12 µg/mL (Staphylococcus aureus [19]): 6.9% | inhibition of growth at 3.4 µg/mL (Vibrio parahaemolyticus [20]): 98.9% | inhibition of growth at 0.05 µg/mL (Staphylococcus aureus [21]): 5.3% | inhibition of growth at 0.025 µg/mL (Staphylococcus aureus [22]): 7.8% | inhibition of growth at 3.4 µg/mL (Salmonella typhimurium [23]): 45.1% | inhibition of growth at 3.4 µg/mL (Escherichia coli [24]): 12.7% | inhibition of growth at 3.4 µg/mL (Staphylococcus aureus [25]): 89.4% | inhibition of growth at 6.8 µg/mL (Listeria monocytogenes [26]): 41.4% | inhibition of growth at 0.68 µg/mL (Listeria monocytogenes [27]): 9.2% | inhibition of growth at 0.12 µg/mL (Listeria monocytogenes [28]): 7.5% | inhibition of growth at 0.05 µg/mL (Listeria monocytogenes [29]): 3.9% | inhibition of growth at 0.025 µg/mL (Listeria monocytogenes [30]): 3.9% | inhibition of growth at 6.8 µg/mL (Vibrio parahaemolyticus [31]): 99.1% | inhibition of growth at 0.68 µg/mL (Vibrio parahaemolyticus [32]): 20.3% | inhibition of growth at 0.12 µg/mL (Vibrio parahaemolyticus [33]): 10.4% | inhibition of growth at 0.05 µg/mL (Vibrio parahaemolyticus [34]): 5.8% | inhibition of growth at 0.025 µg/mL (Vibrio parahaemolyticus [35]): 6.2% | inhibition of growth at 3.4 µg/mL (Bacillus cereus [36]): 67.3%
